# Test results from ChEMBL document CHEMBL2321812 (J Med Chem, 2013).
# Calls of active or inactive are those of the source. The rule behind the calls is not given here.
# Columns and labels:
# [1] = Tmax in female ICR mouse at 5 mg/kg, ip; assay type: ADME, organism-based; design: dose 5 mg/kg, route intraperitoneal; settings: in vivo
# Procedure, shortened: (§1)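 Male and female ICR mice (18.2-26.0 g) got 5 mg/kg i.p. in 5% DMSO/50% PEG400/45% saline. Terminal cardiac blood was drawn after CO2 euthanasia at 5, 15, 30 min and 1, 2, 4, 8, 24 h.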
# [2] = AUC (0 to infinity) in female ICR mouse at 5 mg/kg, ip; assay type: ADME, organism-based; design: time infinity, dose 5 mg/kg, route intraperitoneal; settings: plasma; procedure, shortened: as §1
# [3] = Oral bioavailability in female ICR mouse measured from AUC (0 to infinity) at 5 mg/kg; assay type: ADME, organism-based; settings: in vivo
# Procedure, shortened: (§2)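 Oral 5 mg/kg (10% NMP/60% PEG400/30% saline, after 10-15 h fast) was compared with 1 mg/kg i.v. (5% DMSO/50% PEG400/45% saline) in male and female ICR mice. Plasma from 5 min to 24 h was measured by HPLC-MS/MS.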
# [4] = Tmax in male ICR mouse at 5 mg/kg, po; assay type: ADME, organism-based; design: dose 5 mg/kg, route oral; settings: in vivo
# Procedure, shortened: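 Male and female ICR mice (18.2-26.0 g), fasted overnight (10-15 h) before oral dosing; single gavage at 5 mg/kg in 10% NMP, 60% PEG400, 30% saline. Blood taken by cardiac puncture after CO2 euthanasia at 5, 15, 30 min and 1, 2, 4, 8, 24 h. Heparinised plasma assayed by HPLC-MS/MS. Tmax is the time to reach Cmax.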
# [5] = Tmax in female ICR mouse at 1 mg/kg, iv; assay type: ADME, organism-based; design: dose 1 mg/kg, route intravenous; settings: in vivo
# Procedure, shortened: (§3)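 Single 1 mg/kg i.v. injection to male and female ICR mice (18.2-26.0 g) in 5% DMSO/50% PEG400/45% saline. Blood was taken by cardiac puncture after CO2 euthanasia at 5, 15, 30 min and 1, 2, 4, 8, 24 h post dose.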
# [6] = Oral bioavailability in male ICR mouse measured from AUC (0 to t) at 5 mg/kg; assay type: ADME, organism-based; settings: in vivo; procedure, shortened: as §2
# [7] = AUC (0 to infinity) in female ICR mouse at 1 mg/kg, iv; assay type: ADME, organism-based; design: time infinity, dose 1 mg/kg, route intravenous; settings: plasma; procedure, shortened: as §3
# [8] = Apparent volume of distribution in male ICR mouse at 1 mg/kg, iv; assay type: ADME, organism-based; design: dose 1 mg/kg, route intravenous; settings: in vivo, read-out: Vz; procedure, shortened: as §3
# [9] = AUC (0 to infinity) in female ICR mouse at 5 mg/kg, po; assay type: ADME, organism-based; design: time infinity, dose 5 mg/kg, route oral; settings: plasma
# Procedure, shortened: (§4)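 Oral gavage at 5 mg/kg in 10% NMP/60% PEG400/30% saline to overnight-fasted (10-15 h) male and female ICR mice (18.2-26.0 g). Blood was taken by cardiac puncture after CO2 euthanasia at 5, 15, 30 min and 1, 2, 4, 8, 24 h.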
# [10] = AUC (0 to t) in female ICR mouse at 1 mg/kg, iv; assay type: ADME, organism-based; design: dose 1 mg/kg, route intravenous; settings: plasma; procedure, shortened: as §3
# [11] = Mean residence time (0 to infinity) in female ICR mouse at 1 mg/kg, iv; assay type: ADME, organism-based; design: dose 1 mg/kg, route intravenous; settings: in vivo; procedure, shortened: as §3
# [12] = Oral bioavailability in male ICR mouse measured from AUC (0 to infinity) at 5 mg/kg; assay type: ADME, organism-based; settings: in vivo; procedure, shortened: as §2
# [13] = AUC (0 to t) in male ICR mouse at 5 mg/kg, ip; assay type: ADME, organism-based; design: dose 5 mg/kg, route intraperitoneal; settings: plasma; procedure, shortened: as §1
# [14] = Half life in female ICR mouse at 5 mg/kg, po; assay type: ADME, organism-based; design: dose 5 mg/kg, route oral; settings: in vivo; procedure, shortened: as §4
# [15] = AUC (0 to t) in male ICR mouse at 5 mg/kg, po; assay type: ADME, organism-based; design: dose 5 mg/kg, route oral; settings: plasma; procedure, shortened: as §4
# [16] = Half life in female ICR mouse at 5 mg/kg, ip; assay type: ADME, organism-based; design: dose 5 mg/kg, route intraperitoneal; settings: in vivo; procedure, shortened: as §1
# [17] = Clearance in female ICR mouse at 1 mg/kg, iv; assay type: ADME, organism-based; design: dose 1 mg/kg, route intravenous; settings: in vivo; procedure, shortened: as §3
# [18] = Cmax in male ICR mouse at 1 mg/kg, iv; assay type: ADME, organism-based; design: dose 1 mg/kg, route intravenous; settings: in vivo; procedure, shortened: as §3
# [19] = AUC (0 to t) in female ICR mouse at 5 mg/kg, po; assay type: ADME, organism-based; design: dose 5 mg/kg, route oral; settings: plasma; procedure, shortened: as §4
# Mus musculus [20] = test: Bioavailability in male ICR mouse measured from AUC (0 to t) at 5 mg/kg, ip; assay type: ADME, organism-based; settings: in vivo
# Procedure, shortened: (§5)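 Intraperitoneal dosing was 5 mg/kg, referenced to 1 mg/kg i.v., both in 5% DMSO/50% PEG400/45% saline, in male and female ICR mice. Plasma was sampled from 5 min to 24 h and measured by HPLC-MS/MS.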
# [21] = AUC (0 to t) in female ICR mouse at 5 mg/kg, ip; assay type: ADME, organism-based; design: dose 5 mg/kg, route intraperitoneal; settings: plasma; procedure, shortened: as §1
# [22] = Bioavailability in female ICR mouse measured from AUC (0 to infinity) at 5 mg/kg, ip; assay type: ADME, organism-based; settings: in vivo; procedure, shortened: as §5
# [23] = Cmax in male ICR mouse at 5 mg/kg, ip; assay type: ADME, organism-based; design: dose 5 mg/kg, route intraperitoneal; settings: in vivo; procedure, shortened: as §1
# [24] = AUC (0 to t) in male ICR mouse at 1 mg/kg, iv; assay type: ADME, organism-based; design: dose 1 mg/kg, route intravenous; settings: plasma; procedure, shortened: as §3
# [25] = AUC (0 to infinity) in male ICR mouse at 1 mg/kg, iv; assay type: ADME, organism-based; design: time infinity, dose 1 mg/kg, route intravenous; settings: plasma; procedure, shortened: as §3
# [26] = Mean residence time (0 to infinity) in male ICR mouse at 5 mg/kg, po; assay type: ADME, organism-based; design: dose 5 mg/kg, route oral; settings: in vivo; procedure, shortened: as §4
# [27] = Mean residence time (0 to infinity) in male ICR mouse at 1 mg/kg, iv; assay type: ADME, organism-based; design: dose 1 mg/kg, route intravenous; settings: in vivo; procedure, shortened: as §3
# [28] = Cmax in female ICR mouse at 5 mg/kg, ip; assay type: ADME, organism-based; design: dose 5 mg/kg, route intraperitoneal; settings: in vivo; procedure, shortened: as §1
# [29] = Apparent volume of distribution in female ICR mouse at 1 mg/kg, iv; assay type: ADME, organism-based; design: dose 1 mg/kg, route intravenous; settings: in vivo, read-out: Vz; procedure, shortened: as §3
# [30] = Cmax in female ICR mouse at 1 mg/kg, iv; assay type: ADME, organism-based; design: dose 1 mg/kg, route intravenous; settings: in vivo; procedure, shortened: as §3
# [31] = Bioavailability in male ICR mouse measured from AUC (0 to infinity) at 5 mg/kg, ip; assay type: ADME, organism-based; settings: in vivo; procedure, shortened: as §5
# [32] = AUC (0 to infinity) in male ICR mouse at 5 mg/kg, ip; assay type: ADME, organism-based; design: time infinity, dose 5 mg/kg, route intraperitoneal; settings: plasma; procedure, shortened: as §1
# [33] = Mean residence time (0 to infinity) in female ICR mouse at 5 mg/kg, ip; assay type: ADME, organism-based; design: dose 5 mg/kg, route intraperitoneal; settings: in vivo; procedure, shortened: as §1
# Mus musculus [34] = test: Bioavailability in female ICR mouse measured from AUC (0 to t) at 5 mg/kg, ip; assay type: ADME, organism-based; settings: in vivo; procedure, shortened: as §5
# [35] = AUC (0 to infinity) in male ICR mouse at 5 mg/kg, po; assay type: ADME, organism-based; design: time infinity, dose 5 mg/kg, route oral; settings: plasma; procedure, shortened: as §4
# [36] = Oral bioavailability in female ICR mouse measured from AUC (0 to t) at 5 mg/kg; assay type: ADME, organism-based; settings: in vivo; procedure, shortened: as §2
# [37] = Mean residence time (0 to infinity) in female ICR mouse at 5 mg/kg, po; assay type: ADME, organism-based; design: dose 5 mg/kg, route oral; settings: in vivo; procedure, shortened: as §4
# [38] = Cmax in male ICR mouse at 5 mg/kg, po; assay type: ADME, organism-based; design: dose 5 mg/kg, route oral; settings: in vivo; procedure, shortened: as §4
# [39] = Mean residence time (0 to infinity) in male ICR mouse at 5 mg/kg, ip; assay type: ADME, organism-based; design: dose 5 mg/kg, route intraperitoneal; settings: in vivo; procedure, shortened: as §1
# [40] = biological target: Poly [ADP-ribose] polymerase 1 (Homo sapiens) (UniProt P09874); test: Inhibition of PARP1 (unknown origin) up to 20 uM by NAD+-dependent autopoly(ADP ribosyl)lation assay
# Procedure, shortened: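 PARP1 was tested with a chemiluminescent poly(ADP-ribosyl)ation assay kit over a range of concentrations. Each point was run in duplicate and the experiment was done twice. Luminescence was read and IC50 was fitted to a Langmuir binding isotherm.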
# Cytochrome P450 3A4 = Cytochrome P450 3A4 (Homo sapiens, UniProt P08684); test: Inhibition of CYP3A4 (unknown origin)
# [41] = Tmax in male ICR mouse at 1 mg/kg, iv; assay type: ADME, organism-based; design: dose 1 mg/kg, route intravenous; settings: in vivo; procedure, shortened: as §3
# [42] = Tmax in female ICR mouse at 5 mg/kg, po; assay type: ADME, organism-based; design: dose 5 mg/kg, route oral; settings: in vivo; procedure, shortened: as §4
# [43] = Tmax in male ICR mouse at 5 mg/kg, ip; assay type: ADME, organism-based; design: dose 5 mg/kg, route intraperitoneal; settings: in vivo; procedure, shortened: as §1
# [44] = Clearance in male ICR mouse at 1 mg/kg, iv; assay type: ADME, organism-based; design: dose 1 mg/kg, route intravenous; settings: in vivo; procedure, shortened: as §3
# [45] = Half life in male ICR mouse at 5 mg/kg, po; assay type: ADME, organism-based; design: dose 5 mg/kg, route oral; settings: in vivo; procedure, shortened: as §4
# [46] = Cmax in female ICR mouse at 5 mg/kg, po; assay type: ADME, organism-based; design: dose 5 mg/kg, route oral; settings: in vivo; procedure, shortened: as §4
# [47] = Half life in female ICR mouse at 1 mg/kg, iv; assay type: ADME, organism-based; design: dose 1 mg/kg, route intravenous; settings: in vivo; procedure, shortened: as §3
# [48] = Half life in male ICR mouse at 5 mg/kg, ip; assay type: ADME, organism-based; design: dose 5 mg/kg, route intraperitoneal; settings: in vivo; procedure, shortened: as §1
# Cytochrome P450 3A4, sequence (P08684 whole entry): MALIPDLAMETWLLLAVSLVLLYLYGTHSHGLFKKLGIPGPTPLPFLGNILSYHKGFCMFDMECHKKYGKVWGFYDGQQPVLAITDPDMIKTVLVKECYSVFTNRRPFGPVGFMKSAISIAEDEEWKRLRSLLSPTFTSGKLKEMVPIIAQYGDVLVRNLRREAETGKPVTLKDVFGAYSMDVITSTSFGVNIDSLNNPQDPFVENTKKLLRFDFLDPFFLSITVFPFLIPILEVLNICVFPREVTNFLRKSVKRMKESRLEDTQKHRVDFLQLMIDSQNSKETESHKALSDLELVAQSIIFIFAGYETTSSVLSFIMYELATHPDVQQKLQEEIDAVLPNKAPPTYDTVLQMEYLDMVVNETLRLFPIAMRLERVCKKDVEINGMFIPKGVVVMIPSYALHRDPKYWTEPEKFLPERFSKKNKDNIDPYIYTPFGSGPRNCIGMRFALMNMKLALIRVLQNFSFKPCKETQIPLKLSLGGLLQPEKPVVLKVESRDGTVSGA
# Poly [ADP-ribose] polymerase 1 (Homo sapiens), sequence (P09874 whole entry): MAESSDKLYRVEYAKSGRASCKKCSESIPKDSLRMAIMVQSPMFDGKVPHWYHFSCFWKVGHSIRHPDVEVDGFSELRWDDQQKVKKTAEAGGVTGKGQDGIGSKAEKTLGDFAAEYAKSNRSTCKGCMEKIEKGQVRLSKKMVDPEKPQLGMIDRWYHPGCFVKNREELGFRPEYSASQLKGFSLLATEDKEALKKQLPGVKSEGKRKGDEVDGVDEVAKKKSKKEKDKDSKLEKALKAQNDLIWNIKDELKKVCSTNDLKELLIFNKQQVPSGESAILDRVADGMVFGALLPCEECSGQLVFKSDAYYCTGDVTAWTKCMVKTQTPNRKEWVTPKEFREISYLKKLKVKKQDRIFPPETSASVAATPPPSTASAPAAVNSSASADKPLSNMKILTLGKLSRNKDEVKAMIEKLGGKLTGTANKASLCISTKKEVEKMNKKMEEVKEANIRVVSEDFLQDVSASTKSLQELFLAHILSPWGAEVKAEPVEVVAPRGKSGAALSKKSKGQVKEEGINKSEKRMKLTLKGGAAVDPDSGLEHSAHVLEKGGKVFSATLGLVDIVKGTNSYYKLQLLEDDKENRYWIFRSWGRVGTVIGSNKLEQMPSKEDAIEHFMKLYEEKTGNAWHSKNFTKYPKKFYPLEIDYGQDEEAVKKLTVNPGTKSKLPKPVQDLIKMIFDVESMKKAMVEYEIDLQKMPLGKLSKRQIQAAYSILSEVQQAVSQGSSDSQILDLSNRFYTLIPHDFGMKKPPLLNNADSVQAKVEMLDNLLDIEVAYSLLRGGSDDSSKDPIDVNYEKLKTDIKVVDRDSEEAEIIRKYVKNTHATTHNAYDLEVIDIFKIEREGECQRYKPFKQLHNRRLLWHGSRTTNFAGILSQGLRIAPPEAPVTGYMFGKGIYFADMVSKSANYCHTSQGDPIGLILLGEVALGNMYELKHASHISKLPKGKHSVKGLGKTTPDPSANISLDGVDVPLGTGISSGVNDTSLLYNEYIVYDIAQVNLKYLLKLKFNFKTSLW
smiles,measurement,setting,value
CS(=O)(=O)c1ccc(-c2nnc(/C=C/c3nnc(-c4ccc(C#N)cc4)o3)n2-c2ccccc2Cl)nc1,Tmax,[1],0.5 h
same,AUC(0-inf),[2],14100 ng·h/mL
same,bioavailability,[3],59%
same,Tmax,[4],0.25 h
same,Tmax,[5],0.5 h
same,bioavailability,[6],116%
same,AUC(0-inf),[7],2300 ng·h/mL
same,Vd,[8],2.7 L/kg
same,AUC(0-inf),[9],6750 ng·h/mL
same,AUC(0-t),[10],1850 ng·h/mL
same,MRT inf,[11],4.8 h
same,bioavailability,[12],99%
same,AUC(0-t),[13],11200 ng·h/mL
same,half-life,[14],2.63 h
same,AUC(0-t),[15],8250 ng·h/mL
same,half-life,[16],2.73 h
same,clearance,[17],7.17 mL/min/kg
same,Cmax,[18],434 ng/mL
same,AUC(0-t),[19],6740 ng·h/mL
same,F,Mus musculus [20],157%
same,AUC(0-t),[21],14100 ng·h/mL
same,bioavailability,[22],122%
same,Cmax,[23],2360 ng/mL
same,AUC(0-t),[24],1420 ng·h/mL
same,AUC(0-inf),[25],1680 ng·h/mL
same,MRT inf,[26],5.1 h
same,MRT inf,[27],4.1 h
same,Cmax,[28],2660 ng/mL
same,Vd,[29],2.2 L/kg
same,Cmax,[30],462 ng/mL
same,bioavailability,[31],133%
same,AUC(0-inf),[32],11200 ng·h/mL
same,MRT inf,[33],4.6 h
same,F,Mus musculus [34],152%
same,AUC(0-inf),[35],8270 ng·h/mL
same,bioavailability,[36],72.7%
same,MRT inf,[37],5.1 h
same,Cmax,[38],967 ng/mL
same,MRT inf,[39],4.8 h
same,inhibition,[40],inactive
same,IC50,Cytochrome P450 3A4,> 25 µM
same,Tmax,[41],0.25 h
same,Tmax,[42],2 h
same,Tmax,[43],0.5 h
same,clearance,[44],10 mL/min/kg
same,half-life,[45],2.6 h
same,Cmax,[46],871 ng/mL
same,half-life,[47],3.46 h
same,half-life,[48],2.89 h
